Test [1] has as its target T1, Mineralocorticoid receptor (Homo sapiens, UniProt P08235).
T1 sequence (P08235 whole entry): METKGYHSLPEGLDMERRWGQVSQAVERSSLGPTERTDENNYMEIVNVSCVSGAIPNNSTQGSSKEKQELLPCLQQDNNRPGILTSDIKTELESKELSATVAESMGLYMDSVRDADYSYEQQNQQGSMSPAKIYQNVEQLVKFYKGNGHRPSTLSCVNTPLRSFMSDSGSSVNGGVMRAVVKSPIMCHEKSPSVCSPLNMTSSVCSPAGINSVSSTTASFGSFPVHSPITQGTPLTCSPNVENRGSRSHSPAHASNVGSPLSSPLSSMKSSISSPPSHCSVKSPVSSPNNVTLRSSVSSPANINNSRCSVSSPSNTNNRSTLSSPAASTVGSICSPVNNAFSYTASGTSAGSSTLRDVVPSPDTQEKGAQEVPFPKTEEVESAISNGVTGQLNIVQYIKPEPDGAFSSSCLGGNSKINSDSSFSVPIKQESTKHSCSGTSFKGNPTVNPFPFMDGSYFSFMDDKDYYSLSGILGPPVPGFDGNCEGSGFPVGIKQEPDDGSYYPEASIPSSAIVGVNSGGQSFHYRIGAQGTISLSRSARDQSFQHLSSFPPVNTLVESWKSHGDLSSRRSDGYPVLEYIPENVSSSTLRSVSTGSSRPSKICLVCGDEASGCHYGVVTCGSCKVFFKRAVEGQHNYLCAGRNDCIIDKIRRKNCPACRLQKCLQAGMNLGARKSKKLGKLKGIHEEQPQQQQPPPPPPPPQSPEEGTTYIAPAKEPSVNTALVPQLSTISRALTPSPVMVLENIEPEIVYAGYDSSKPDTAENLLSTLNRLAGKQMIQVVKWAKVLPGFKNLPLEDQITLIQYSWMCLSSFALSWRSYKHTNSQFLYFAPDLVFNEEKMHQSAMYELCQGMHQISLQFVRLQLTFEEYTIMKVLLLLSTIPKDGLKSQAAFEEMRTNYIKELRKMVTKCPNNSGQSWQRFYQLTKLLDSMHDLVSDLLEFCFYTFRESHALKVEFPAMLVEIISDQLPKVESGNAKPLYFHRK
The test is described as follows: Antagonistic activity was determined in Human mineralocorticoid receptor(hMR) of CV-1 cells in cotransfection assay. The test is classed as functional, cell-based.

Test [2] has as its target T2, Progesterone receptor (Homo sapiens) (UniProt P06401).
T2 sequence (whole entry): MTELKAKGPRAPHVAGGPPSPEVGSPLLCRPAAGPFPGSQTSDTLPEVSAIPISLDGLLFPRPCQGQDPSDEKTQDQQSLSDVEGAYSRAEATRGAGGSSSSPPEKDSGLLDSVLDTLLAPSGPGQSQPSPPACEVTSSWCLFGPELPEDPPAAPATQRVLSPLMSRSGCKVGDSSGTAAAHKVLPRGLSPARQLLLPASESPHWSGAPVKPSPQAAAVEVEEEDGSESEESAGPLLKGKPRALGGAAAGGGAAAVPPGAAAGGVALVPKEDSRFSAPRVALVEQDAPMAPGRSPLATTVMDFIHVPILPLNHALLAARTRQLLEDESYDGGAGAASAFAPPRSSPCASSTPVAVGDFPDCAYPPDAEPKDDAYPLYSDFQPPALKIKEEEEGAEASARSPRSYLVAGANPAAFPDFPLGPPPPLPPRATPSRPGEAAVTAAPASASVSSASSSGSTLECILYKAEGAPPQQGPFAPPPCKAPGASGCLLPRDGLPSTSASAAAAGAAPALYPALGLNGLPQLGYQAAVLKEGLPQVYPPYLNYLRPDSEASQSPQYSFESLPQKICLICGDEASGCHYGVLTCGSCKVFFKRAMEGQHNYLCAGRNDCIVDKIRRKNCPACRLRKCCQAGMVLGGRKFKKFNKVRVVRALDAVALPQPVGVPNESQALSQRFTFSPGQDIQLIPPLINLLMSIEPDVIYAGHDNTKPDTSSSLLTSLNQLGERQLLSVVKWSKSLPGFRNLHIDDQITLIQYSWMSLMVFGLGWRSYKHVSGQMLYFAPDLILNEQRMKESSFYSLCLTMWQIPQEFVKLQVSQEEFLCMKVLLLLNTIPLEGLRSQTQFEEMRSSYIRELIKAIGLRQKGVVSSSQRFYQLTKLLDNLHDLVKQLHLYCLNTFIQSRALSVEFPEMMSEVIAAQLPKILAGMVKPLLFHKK
The test is described as follows: Agonist efficacy for human progesterone receptor (hPR) was compared to that of progesterone (100%). The format is functional. The procedure, abridged: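 Cotransfection assay in CV-1 cells transiently transfected by calcium phosphate coprecipitation with hPR plasmid, MTV-LUC reporter, pRS-β-Gal and filler DNA. Full dose–response curves from 10^-12 to 10^-5 M were run. […] Values are the mean of at least three experiments with triplicate determinations, or of two experiments, or a single experiment.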

The term IC50 denotes the midpoint of a concentration-inhibition curve. Molecule `CC1=CC(C)(C)Nc2ccc3c(c21)C(c1ccc(Cl)c(C)c1)Oc1ccccc1-3` (stereo not drawn) displayed an IC50 in test [1] of 2.03 µM. Moreover, in test [2], the Efficacy amounted to 68%. Consider `CC1=CC(C)(C)Nc2ccc3c(c21)C(c1ccc(Cl)c(Cl)c1)Oc1ccccc1-3` (stereo not drawn), for which the IC50 in test [1] was determined as 1.06 µM. The same molecule had an Efficacy in test [2] of 66%. On the same counts, the results for `CC1=CC(C)(C)Nc2ccc3c(c21)C(c1ccc(C)c(F)c1)Oc1ccccc1-3` (stereo not drawn) are 1 µM and 83%.

With `CC1=CC(C)(C)Nc2ccc3c(c21)C(c1cccc(Cl)c1)Oc1ccccc1-3` (stereo not drawn), the IC50 in test [1] is 0.748 µM. The Efficacy in test [2] was 76%. As for `CC1=CC(C)(C)Nc2ccc3c(c21)C(c1cc(C)cc(Br)c1)Oc1ccccc1-3` (stereo not drawn), the IC50 in test [1] is greater than 10 µM. Also, the Efficacy in test [2] worked out at 65%.

In test [1], `CC1=CC(C)(C)Nc2ccc3c(c21)C(c1cc(Cl)cc(Cl)c1)Oc1ccccc1-3` (stereo not drawn) yielded an IC50 greater than 10 µM. Further, the Efficacy in test [2] came to 57%. In turn, `CC1=CC(C)(C)Nc2ccc3c(c21)C(c1ccc(Cl)c(F)c1)Oc1ccccc1-3` (stereo not drawn) returned an IC50 in test [1] of 1.36 µM. In test [2], this molecule displayed an Efficacy of 59%. For the molecule `CC1=CC(C)(C)Nc2ccc3c(c21)C(c1cccc(C(F)(F)F)c1)Oc1ccccc1-3` (stereo not drawn), in test [1], the IC50 stood at 2.22 µM. The same molecule showed an Efficacy in test [2] of 96%. Regarding `CC1=CC(C)(C)Nc2ccc3c(c21)C(c1ccc(C)cc1)Oc1ccccc1-3` (stereo not drawn), the IC50 in test [1] amounted to 1.59 µM. In test [2], this molecule had an Efficacy of 59%.

Turning to `CC1=CC(C)(C)Nc2ccc3c(c21)C(c1ccc(Br)cc1)Oc1ccccc1-3` (stereo not drawn), inhibition in test [1] was half-maximal at 0.977 µM (IC50). In addition, the Efficacy in test [2] was 59%. Regarding `CC1=CC(C)(C)Nc2ccc3c(c21)C(c1ccc(Cl)cc1)Oc1ccccc1-3` (stereo not drawn), the IC50 in test [1] was 1.53 µM. Consider `CC1=CC(C)(C)Nc2ccc3c(c21)C(c1cccc(Br)c1)Oc1ccccc1-3` (stereo not drawn), for which the IC50 in test [1] came out at 1.07 µM. Also, the Efficacy in test [2] is 77%.

The values are drawn from ChEMBL document CHEMBL1131454 (J Med Chem, 1998).
